Measurements: ChEMBL document CHEMBL5724801, “EUbOPEN Chemogenomics Library - Multiplex” (2024)
“And” between values parts separate entries of the source, which are not always exact repeats. Equal values may be shown once.

Tested on: Fibroblast
Assay: Multiplex assay against human fibroblast
Type: toxicity, cell-based
Outline: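 On a CQ1 microscope at 37°C and 5% CO2, live cells were imaged after compound addition. They had been stained at seeding with Hoechst33342, BioTracker Green Microtubule Cytoskeleton Dye, MitoTracker Red and Annexin V Alexa Fluor 680. CellPathfinder machine-learning gating assigned cells to Hoechst high-intensity objects or normal cells, normal cells to healthy, pyknosed or fragmented nuclei, and pyknosed cells to mitotic or apoptotic. Tubulin, mitochondrial-mass and membrane-permeability phenotypes are per cents of healthy-nucleus cells.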

[1] = 12 h, 1 µM, compound concentration 1 uM
[2] = 12 h, 10 µM, compound concentration 10 uM
[3] = 24 h, 1 µM, compound concentration 1 uM
[4] = 24 h, 10 µM, compound concentration 10 uM
[5] = 48 h, 1 µM, compound concentration 1 uM
[6] = 48 h, 10 µM, compound concentration 10 uM

SMILES: CC(C)(O)C(=O)N1CCN(c2ccc(C(F)(F)F)c(C3=C(c4c[nH]c5ccccc45)C(=O)NC3=O)c2)CC1
- Population Apoptotic (%) [1]: 41% and 32%
- Population Fragmented Nuclei (%) [1]: 14% and 30%
- Population Healthy Nuclei (%) [1]: 68% and 46%
- Population Hoechst High Intensity Objects (%) [1]: 2% and 5%
- Population Membrane Permeable-Phenotype (%) [1]: 0% and 5%
- Population Mitochondria Different-Phenotype (%) [1]: 9% and 5%
- Population Mitotic Cells (%) [1]: 58% and 67%
- Population Normal (%) [1]: 97% and 94%
- Population Pyknosed Nuclei (%) [1]: 17% and 22%
- Population Tubulin-Different-Phenotype (%) [1]: 30% and 56%
- Total Cell Count [1]: 144 and 170
- Population Apoptotic (%) [2]: 33% and 35%
- Population Fragmented Nuclei (%) [2]: 17% and 26%
- Population Healthy Nuclei (%) [2]: 50% and 31%
- Population Hoechst High Intensity Objects (%) [2]: 4% and 6%
- Population Mitochondria Different-Phenotype (%) [2]: 25% and 10%
- Population Mitotic Cells (%) [2]: 66% and 64%
- Population Normal (%) [2]: 96% and 93%
- Population Pyknosed Nuclei (%) [2]: 32% and 42%
- Population Tubulin-Different-Phenotype (%) [2]: 83% and 90%
- Total Cell Count [2]: 125 and 137
- Population Apoptotic (%) [3]: 50% and 31%
- Population Fragmented Nuclei (%) [3]: 22% and 31%
- Population Healthy Nuclei (%) [3]: 61% and 45%
- Population Hoechst High Intensity Objects (%) [3]: 1% and 8%
- Population Membrane Permeable-Phenotype (%) [3]: 0% and 2%
- Population Mitochondria Different-Phenotype (%) [3]: 3% and 8%
- Population Mitotic Cells (%) [3]: 50% and 68%
- Population Normal (%) [3]: 98% and 91%
- Population Pyknosed Nuclei (%) [3]: 16% and 23%
- Population Tubulin-Different-Phenotype (%) [3]: 40% and 58%
- Total Cell Count [3]: 161 and 176
- Population Apoptotic (%) [4]: 26% and 36%
- Population Fragmented Nuclei (%) [4]: 24% and 27%
- Population Healthy Nuclei (%) [4]: 40% and 33%
- Population Hoechst High Intensity Objects (%) [4]: 7% and 3%
- Population Membrane Permeable-Phenotype (%) [4]: 2% and 6%
- Population Mitochondria Different-Phenotype (%) [4]: 30% and 20%
- Population Mitotic Cells (%) [4]: 73% and 63%
- Population Normal (%) [4]: 92% and 96%
- Population Pyknosed Nuclei (%) [4]: 34% and 39%
- Population Tubulin-Different-Phenotype (%) [4]: 79% and 90%
- Total Cell Count [4]: 131 and 138
- Population Apoptotic (%) [5]: 64% and 41%
- Population Fragmented Nuclei (%) [5]: 21% and 33%
- Population Healthy Nuclei (%) [5]: 61% and 37%
- Population Hoechst High Intensity Objects (%) [5]: 5% and 7%
- Population Membrane Permeable-Phenotype (%) [5]: 0% and 1%
- Population Mitochondria Different-Phenotype (%) [5]: 12% and 15%
- Population Mitotic Cells (%) [5]: 36% and 58%
- Population Normal (%) [5]: 94% and 92%
- Population Pyknosed Nuclei (%) [5]: 17% and 28%
- Population Tubulin-Different-Phenotype (%) [5]: 38% and 67%
- Total Cell Count [5]: 155 and 165
- Population Apoptotic (%) [6]: 54%
- Population Fragmented Nuclei (%) [6]: 33% and 35%
- Population Healthy Nuclei (%) [6]: 27% and 25%
- Population Hoechst High Intensity Objects (%) [6]: 12% and 6%
- Population Membrane Permeable-Phenotype (%) [6]: 0% and 10%
- Population Mitochondria Different-Phenotype (%) [6]: 53% and 30%
- Population Mitotic Cells (%) [6]: 45%
- Population Normal (%) [6]: 87% and 93%
- Population Pyknosed Nuclei (%) [6]: 38% and 40%
- Population Tubulin-Different-Phenotype (%) [6]: 93% and 83%
- Total Cell Count [6]: 123 and 129
